According to ChEMBL document CHEMBL1139885, “De novo parallel design, synthesis and evaluation of inhibitors against the reverse transcriptase of human immunodeficiency virus type-1 and drug-resistant variants” (J Med Chem, 2007):
pIC50: −log10 of the molar value. The source made the active and inactive calls. The calls are words filed in the database; no cut-off is given here.

How the values were obtained:
[1] = Inhibition of RNase H activity of HIV1 reverse transcriptase; design: species or system Human immunodeficiency virus 1
In short: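 FRET assay: RT (6 nM) with fluorescein-RNA/DNA-dabcyl hybrid substrate, 1 mM DTT, ± inhibitor; fluorescence read after 30 min at 37 °C. Triplicates; IC50 interpolated from dose-response curves.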

[2] = molecular target: T1, Human immunodeficiency virus type 1 reverse transcriptase (Human immunodeficiency virus 1, UniProt Q72547); assay: Inhibition of DNA polymerase activity of HIV1 reverse transcriptase
[3] = Cytotoxicity against Jurkat cells by XTT assay; format: cell-based; conditions: human
In short: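 Jurkat cells; XTT read-out, absorbance 450 nm with 620 nm reference. CC50 = concentration reducing viability by 50% versus inhibitor-free control.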

[4] = molecular target: Human immunodeficiency virus type 1 reverse transcriptase (Human immunodeficiency virus 1) (UniProt Q72547); assay: Inhibition of reverse transcriptase binding to DNA assessed as formation of RT-DNA complex by gel mobility shift assay
In short: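 RT 1.5 pmol preincubated 10 min at 4 °C with compound at 250 and 625 µM final. Then 0.12 pmol 5'-32P-labeled 54-nt duplex DNA added, in 10 mM HEPES, 30 mM ammonium sulfate, 0.25 mM DTT, 0.1 mg/mL BSA, pH 8.0; 10 min 32 °C. Run on nondenaturing 6.5% polyacrylamide gel, TBE, 4 °C; autoradiography.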

[5] = Inhibition of drug-resistant reverse transcriptase L100I-K103 mutant; design: species or system Human immunodeficiency virus 1
In short: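 p66/p66 homodimer HIV-1 RT double mutant (His-tagged, E. coli-expressed, Ni-NTA purified). DNA polymerase activity: [3H]dTTP incorporation into poly(rA)n·oligo(dT)12-18. DMSO serial dilutions of inhibitor plus 14 ng RT in Tris-HCl pH 7.5/KCl/MgCl2, 10 min on ice, then substrate added, 30 min at 37 °C, scintillation counting. IC50 from a four-parameter logistic fit, from at least two experiments.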

[6] = Inhibition of drug-resistant reverse transcriptase […] mutant; design: species or system Human immunodeficiency virus 1
[7] = molecular target: T1, Human immunodeficiency virus type 1 reverse transcriptase; assay: Inhibition of HIV1 wild type p66/p51 reverse transcriptase
In short: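 BH-10-derived p66/p51 RT, C-terminal His6 on p66, expressed in bacteria, Ni-NTA then cation exchange purified. Substrate mix: 50 µg/mL poly(rA)·oligo(dT)12-18, 50 µM dTTP, [3H]dTTP; 30 min 37 °C.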

[8] = system: Human immunodeficiency virus 1; assay: Inhibition of DNA polymerase activity of reverse transcriptase pre-incubated with drug assessed as impairment of primer elongation by DNA polymerase primer-extension assay
In short: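 Primer extension: 5′-32P-labelled 15-mer primed on circular φX174am3 template (4 nM T/P). RT (1.6 nM) preincubated 30 min on ice, with inhibitor before T/P addition, or with T/P for 5 min before inhibitor. Buffer 6.6 mM Tris-HCl pH 8.0, 4 mM DTT, 6 mM MgCl2, 33 mM NaCl, BSA, 20 µM each dNTP. Run 30 min at 37 °C; products resolved on gel and viewed by autoradiography.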

SMILES	pIC50 [1]	pIC50 [2]	CC50 [3]	other results
N#CCC(=O)c1cccc(-c2ccccc2)c1	4.08	4.48	233 µM	
NC(=O)c1scnc1-c1cccc(I)c1		< 3.51		
NC(=O)c1sc(N)nc1-c1cccc(-c2ccccc2)c1	3.60	4.23	244 µM	
CCOP(=O)(OCC)Oc1cccc(C(=O)CC#N)c1	3.95	4.19	> 312 µM	
NC(=O)CC(=O)c1cccc(I)c1	< 3.51	4.53	> 312 µM	
NC(=O)c1sc(N)nc1-c1cccc(C(=O)c2ccccc2)c1	< 3.51	4.36	> 312 µM	
NC(=O)c1[nH]cnc1-c1cccc(C(=O)c2ccccc2)c1		< 3.51		
NC(=O)CC(=O)c1cccc(-c2ccccc2)c1		< 3.51		
N#CCC(=O)c1ccc(Cl)c(Br)c1		< 3.51		
NC(=O)CC(=O)c1cccc(C(=O)c2ccccc2)c1		< 3.51		
NC(=O)c1[nH]cnc1-c1cccc(Cl)c1	< 3.51	4.10	> 312 µM	
NC(=O)c1scnc1-c1cccc(-c2ccccc2)c1		< 3.51		
NC(=O)c1sc(N)nc1-c1cccc(Cl)c1	< 3.51	4.26	> 312 µM	
NC(=O)c1[nH]cnc1-c1ccccc1		3.52		
NC(=O)c1[nH]cnc1-c1cccc(-c2ccccc2)c1		< 3.51		
C[C@@H]1CC=C2[C@@H](CCC[C@@]2(C)CC[C@@]2(C)C3=CCCC(C)(C)[C@H]3CC[C@@H]2C)[C@]1(C)Cc1cc(OS(=O)(=O)O)ccc1OS(=O)(=O)O				Activity [4]: Active
NC(=O)c1[nH]cnc1-c1ccc(Cl)c(Br)c1	4.39	5.00	213 µM	Activity [4]: inactive; pIC50 [5]: 4.70; pIC50 [6]: 4.58; pIC50 [7]: 5.00
NC(=O)c1scnc1-c1ccc(Cl)c(Br)c1		4.06		
NC(=O)c1scnc1-c1ccccc1		3.55		
N#CCC(=O)c1cccc(I)c1		< 3.51		
NC(=O)c1sc(N)nc1-c1ccccc1	< 3.51	4.09	> 312 µM	
NC(=O)c1sc(N)nc1-c1cccc(I)c1		3.90		
N#CCC(=O)Cc1cccc(I)c1	4.70	5.46	247 µM	Activity [4]: inactive; pIC50 [5]: 5.03; Activity [8]: Active; pIC50 [6]: 5.00; pIC50 [7]: 5.46
NC(=O)CC(=O)c1cccc(Cl)c1		< 3.51		
Cc1ccnc2c1NC(=O)c1cccnc1N2C1CC1				Activity [4]: inactive; Activity [8]: Active
N#CCC(=O)c1cccc(Cl)c1	4.55	5.39	> 312 µM	
NC(=O)c1sc(N)nc1-c1ccc(Cl)c(Br)c1		3.93		
NC(=O)c1scnc1-c1cccc(C(=O)c2ccccc2)c1	4.11	4.79	> 312 µM	
N#CCC(=O)c1cccc(C(=O)c2ccccc2)c1	4.01	5.01	251 µM	
